This passage reports MIC and IC50 results from ChEMBL document CHEMBL1128719, “The synthesis, structure-activity, and structure-side effect relationships of a series of 8-alkoxy- and 5-amino-8-alkoxyquinolone antibacterial agents” (J Med Chem, 1995).

In brackets after ≈: the same amount, converted by molar mass. Where only a bound is given, the exact number is not on record here.

The subject of assay [1] is Staphylococcus aureus. Nature of the assay: In vitro antibacterial activity was tested for Staphylococcus aureus UC-76. Format: functional. The procedure, abridged: (§1)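 Microtitration (microdilution) MIC determination in μg/mL against a panel of Gram-positive, Gram-negative and anaerobic organisms. Values come from duplicate or triplicate experiments and are stated accurate to ±50%.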

In another assay the test system is Providencia rettgeri. Nature of the assay: In vitro antibacterial activity was tested for Providencia rettgeri H1771. Format: functional. The procedure, abridged: as §1
The test system of a further assay is Clostridioides difficile. Nature of the assay: In vitro antibacterial activity was tested for Clostridium diff CD1-1. Format: functional.
The test system of a further assay is V79. In words: Clonogenic cytotoxicity against Chinese hamster V-79 cells. Format: functional, cell-based. The conditions noted are these: Cricetulus griseus.
Assay [2] concerns Staphylococcus aureus. Nature of the assay: In vitro antibacterial activity was tested for Staphylococcus aureus H228. Type of assay: functional. The procedure, abridged: as §1
Another assay relates to Enterobacter cloacae. In words: In vitro antibacterial activity was tested for Enterobacter cloacae HA2646. Type of assay: functional.
Assay [3] has as its system Escherichia coli. Nature of the assay: In vitro antibacterial activity was tested for Escherichia coli H560. Format: functional. The procedure, abridged: as §1
The test system of another assay is Streptococcus pneumoniae. In words: In vitro antibacterial activity was tested for Streptococcus pneumoniae SV-1. Format: functional. The procedure, abridged: as §1
The next assay has as its system Bacteroides fragilis. Nature of the assay: In vitro antibacterial activity against Bacteroides fragilis BFA. Format: functional. The procedure, abridged:
as §1

The subject of the next assay is Cutibacterium acnes. Nature of the assay: In vitro antibacterial activity was tested for Propion acnes PA5-1. Format: functional. The procedure, abridged: as §1
Assay [4] relates to Peptoniphilus asaccharolyticus. Nature of the assay: In vitro antibacterial activity was tested for Pepto asac PA 3-1. Format: functional. The procedure, abridged:
as §1

The next assay concerns Pseudomonas aeruginosa. Nature of the assay: In vitro antibacterial activity was tested for Pseudomonas aeruginosa UI-18. Type of assay: functional. The procedure, abridged: as §1
Another assay relates to Klebsiella pneumoniae. Nature of the assay: In vitro antibacterial activity was tested for Klebsiella pneumoniae MGH-2. Type of assay: functional. The procedure, abridged: as §1
The next assay relates to Clostridium perfringens. In words: In vitro antibacterial activity against Clostridium perfringens CP 3-1. Type of assay: functional.
Assay [5] deals with Escherichia coli. In words: In vitro antibacterial activity was tested for Escherichia coli Vogel. Format: functional. The procedure, abridged: as §1
For another assay, the system named is Enterococcus faecalis. In words: In vitro antibacterial activity was tested for Streptococcus faecalis MGH-2. Format: functional. The procedure, abridged: as §1
A further assay deals with Streptococcus pyogenes. In words: In vitro antibacterial activity was tested for Streptococcus pyogenes C203. Format: functional. The procedure, abridged: as §1

For orientation: MIC means the smallest concentration in the dilution series that meets the test's criterion for growth inhibition. The low end stands for greater potency, the high end for weaker potency. For orientation: IC50 means the midpoint of a concentration-inhibition curve. A higher IC50 goes with weaker potency. Take `COc1c(N2CCCC(CN)C2)c(F)c(N)c2c(=O)c(C(=O)O)cn(C3CC3)c12` (configuration not stated): the MIC in the assay on Staphylococcus aureus [1] was 0.006 µg/mL (≈ 0.0148 µM); in the assay with Providencia rettgeri, 0.8 µg/mL (≈ 1.98 µM); in the assay with Clostridioides difficile, 1.6 µg/mL (≈ 3.96 µM); with Staphylococcus aureus [2], 0.05 µg/mL (≈ 0.124 µM); in the assay on Enterobacter cloacae, 0.2 µg/mL (≈ 0.495 µM); in the assay with Escherichia coli [3], 0.1 µg/mL (≈ 0.247 µM). The MIC in the assay on Streptococcus pneumoniae came to 0.025 µg/mL (≈ 0.0618 µM); against Bacteroides fragilis, 3.1 µg/mL (≈ 7.66 µM); against Cutibacterium acnes it was 1.6 µg/mL (≈ 3.96 µM); in [4] it was 0.8 µg/mL (≈ 1.98 µM); in the assay with Pseudomonas aeruginosa, 3.1 µg/mL (≈ 7.66 µM); in the assay with Klebsiella pneumoniae it was 0.4 µg/mL (≈ 0.989 µM). In addition, the MIC with Clostridium perfringens is 0.2 µg/mL (≈ 0.495 µM); in the assay on Escherichia coli [5], 0.1 µg/mL (≈ 0.247 µM); in the assay on Enterococcus faecalis it was 0.025 µg/mL (≈ 0.0618 µM); against Streptococcus pyogenes it was 0.025 µg/mL (≈ 0.0618 µM). Moreover, in the assay with V79, the IC50 was found to be 140 µg/mL (≈ 346 µM).
As to `COc1c(N2CCC(C)(CN)C2)c(F)c(N)c2c(=O)c(C(=O)O)cn(C3CC3)c12` (configuration not stated), the minimal inhibitory concentration (MIC) in the assay on Staphylococcus aureus [1] came out at 0.006 µg/mL (≈ 0.0148 µM); against Providencia rettgeri, 0.8 µg/mL (≈ 1.98 µM); against Clostridioides difficile, 1.6 µg/mL (≈ 3.96 µM); in the assay with Staphylococcus aureus [2], 0.025 µg/mL (≈ 0.0618 µM); against Enterobacter cloacae it was 0.1 µg/mL (≈ 0.247 µM); in the assay with Escherichia coli [3], 0.05 µg/mL (≈ 0.124 µM). Also, the MIC against Streptococcus pneumoniae turned out to be 0.013 µg/mL (≈ 0.0321 µM); with Bacteroides fragilis it was 1.6 µg/mL (≈ 3.96 µM); in the assay with Cutibacterium acnes it was 1.6 µg/mL (≈ 3.96 µM); in assay [4], 0.8 µg/mL (≈ 1.98 µM); against Pseudomonas aeruginosa, 3.1 µg/mL (≈ 7.66 µM); against Klebsiella pneumoniae, 0.2 µg/mL (≈ 0.495 µM). Moreover, the MIC came to 0.8 µg/mL (≈ 1.98 µM) against Clostridium perfringens, 0.1 µg/mL (≈ 0.247 µM) against Escherichia coli [5], 0.05 µg/mL (≈ 0.124 µM) in the assay with Enterococcus faecalis and 0.025 µg/mL (≈ 0.0618 µM) with Streptococcus pyogenes. This compound had an IC50 with V79 of 140 µg/mL (≈ 346 µM).
For `CCOc1c(N2CCC(N)C2)c(F)cc2c(=O)c(C(=O)O)cn(C3CC3)c12` (configuration not stated), the MIC against Staphylococcus aureus [1] stood at 0.013 µg/mL (≈ 0.0346 µM); in the assay with Providencia rettgeri it was 0.4 µg/mL (≈ 1.07 µM); with Clostridioides difficile, 3.1 µg/mL (≈ 8.26 µM); with Staphylococcus aureus [2], 0.05 µg/mL (≈ 0.133 µM); in the assay on Enterobacter cloacae, 0.1 µg/mL (≈ 0.266 µM); against Escherichia coli [3], 0.05 µg/mL (≈ 0.133 µM). The MIC was found to be 0.1 µg/mL (≈ 0.266 µM) against Streptococcus pneumoniae; 1.6 µg/mL (≈ 4.26 µM) with Bacteroides fragilis; 3.1 µg/mL (≈ 8.26 µM) in the assay on Cutibacterium acnes; 0.8 µg/mL (≈ 2.13 µM) in assay [4]; 3.1 µg/mL (≈ 8.26 µM) against Pseudomonas aeruginosa; 0.2 µg/mL (≈ 0.533 µM) in the assay on Klebsiella pneumoniae. Besides, the MIC against Clostridium perfringens worked out at 0.8 µg/mL (≈ 2.13 µM); against Escherichia coli [5], 0.05 µg/mL (≈ 0.133 µM); against Enterococcus faecalis, 0.1 µg/mL (≈ 0.266 µM); with Streptococcus pyogenes it was 0.2 µg/mL (≈ 0.533 µM). This compound came in with an IC50 with V79 of 210 µg/mL (≈ 559 µM).
In the case of `CCOc1c(N2CCCC(CN)C2)c(F)cc2c(=O)c(C(=O)O)cn(C3CC3)c12` (configuration not stated), the MIC against Staphylococcus aureus [1] was 0.013 µg/mL (≈ 0.0322 µM); in the assay on Providencia rettgeri, greater than 3.1 µg/mL; against Clostridioides difficile, 3.1 µg/mL (≈ 7.68 µM); in the assay with Staphylococcus aureus [2] it was 0.05 µg/mL (≈ 0.124 µM); in the assay on Enterobacter cloacae, 0.4 µg/mL (≈ 0.991 µM); against Escherichia coli [3], 0.1 µg/mL (≈ 0.248 µM). The minimal inhibitory concentration (MIC) against Streptococcus pneumoniae is 0.025 µg/mL (≈ 0.062 µM); with Bacteroides fragilis it was 3.1 µg/mL (≈ 7.68 µM); with Cutibacterium acnes, 3.1 µg/mL (≈ 7.68 µM); in assay [4], 0.4 µg/mL (≈ 0.991 µM); in the assay on Pseudomonas aeruginosa it was greater than 3.1 µg/mL; against Klebsiella pneumoniae, 0.8 µg/mL (≈ 1.98 µM). The MIC in the assay on Clostridium perfringens came out at 0.4 µg/mL (≈ 0.991 µM); in the assay on Escherichia coli [5], 0.2 µg/mL (≈ 0.496 µM); against Enterococcus faecalis, 0.05 µg/mL (≈ 0.124 µM); in the assay with Streptococcus pyogenes, 0.025 µg/mL (≈ 0.062 µM). In the assay with V79, this compound came in with a half-inhibitory concentration (IC50) of 63 µg/mL (≈ 156 µM).
For the compound `COc1c(N2CCC(CN)CC2)c(F)cc2c(=O)c(C(=O)O)cn(C3CC3)c12`, the MIC came to 0.05 µg/mL (≈ 0.128 µM) in the assay with Staphylococcus aureus [1]; 0.4 µg/mL (≈ 1.03 µM) in the assay on Providencia rettgeri; 0.8 µg/mL (≈ 2.05 µM) against Clostridioides difficile; 0.1 µg/mL (≈ 0.257 µM) against Staphylococcus aureus [2]; 0.1 µg/mL (≈ 0.257 µM) against Enterobacter cloacae; 0.1 µg/mL (≈ 0.257 µM) in the assay on Escherichia coli [3]. Also, the MIC with Streptococcus pneumoniae was 0.025 µg/mL (≈ 0.0642 µM); against Bacteroides fragilis it was 0.8 µg/mL (≈ 2.05 µM); in the assay on Cutibacterium acnes, 0.4 µg/mL (≈ 1.03 µM); in [4], 0.4 µg/mL (≈ 1.03 µM); in the assay with Pseudomonas aeruginosa it was 1.6 µg/mL (≈ 4.11 µM); against Klebsiella pneumoniae, 0.2 µg/mL (≈ 0.514 µM). The MIC is 0.4 µg/mL (≈ 1.03 µM) against Clostridium perfringens, 0.1 µg/mL (≈ 0.257 µM) in the assay on Escherichia coli [5], 0.05 µg/mL (≈ 0.128 µM) in the assay on Enterococcus faecalis and 0.025 µg/mL (≈ 0.0642 µM) with Streptococcus pyogenes. In addition, in the assay on V79, 94 µg/mL (≈ 241 µM) corresponded to half-maximal inhibition (IC50).
Consider `COc1c(N2CCNCC2)c(F)cc2c(=O)c(C(=O)O)cn(C3CC3)c12`, for which the MIC against Staphylococcus aureus [1] was 0.05 µg/mL (≈ 0.138 µM); against Providencia rettgeri, 0.1 µg/mL (≈ 0.277 µM); in the assay with Clostridioides difficile it was 1.6 µg/mL (≈ 4.43 µM); in the assay with Staphylococcus aureus [2], 0.2 µg/mL (≈ 0.553 µM); in the assay with Enterobacter cloacae, 0.025 µg/mL (≈ 0.0692 µM); in the assay on Escherichia coli [3], 0.025 µg/mL (≈ 0.0692 µM). The MIC in the assay with Streptococcus pneumoniae is 0.1 µg/mL (≈ 0.277 µM); with Bacteroides fragilis, 0.8 µg/mL (≈ 2.21 µM); against Cutibacterium acnes, 0.4 µg/mL (≈ 1.11 µM); in assay [4] it was 3.1 µg/mL (≈ 8.58 µM); in the assay on Pseudomonas aeruginosa it was 0.8 µg/mL (≈ 2.21 µM); in the assay with Klebsiella pneumoniae it was 0.1 µg/mL (≈ 0.277 µM). In addition, the MIC against Clostridium perfringens came to 0.4 µg/mL (≈ 1.11 µM); in the assay with Escherichia coli [5], 0.05 µg/mL (≈ 0.138 µM); against Enterococcus faecalis it was 0.2 µg/mL (≈ 0.553 µM); with Streptococcus pyogenes, 0.1 µg/mL (≈ 0.277 µM).
On to `COc1c(N2CC[C@@H](N)C2)c(F)cc2c(=O)c(C(=O)O)cn(C3CC3)c12`, for which the MIC amounted to 0.025 µg/mL (≈ 0.0692 µM) in the assay on Staphylococcus aureus [1]; 0.05 µg/mL (≈ 0.138 µM) against Providencia rettgeri; 0.8 µg/mL (≈ 2.21 µM) with Clostridioides difficile; 0.05 µg/mL (≈ 0.138 µM) with Staphylococcus aureus [2]; 0.025 µg/mL (≈ 0.0692 µM) against Enterobacter cloacae; 0.025 µg/mL (≈ 0.0692 µM) in the assay on Escherichia coli [3]. Also, the MIC against Streptococcus pneumoniae is 0.05 µg/mL (≈ 0.138 µM); against Bacteroides fragilis, 0.4 µg/mL (≈ 1.11 µM); in the assay with Cutibacterium acnes, 0.2 µg/mL (≈ 0.553 µM); in assay [4] it was 0.4 µg/mL (≈ 1.11 µM); with Pseudomonas aeruginosa it was 0.8 µg/mL (≈ 2.21 µM); in the assay on Klebsiella pneumoniae, 0.025 µg/mL (≈ 0.0692 µM). For the same compound, the MIC in the assay on Clostridium perfringens came out at 0.5 µg/mL (≈ 1.38 µM); in the assay on Escherichia coli [5], 0.025 µg/mL (≈ 0.0692 µM); in the assay with Enterococcus faecalis, 0.05 µg/mL (≈ 0.138 µM); in the assay on Streptococcus pyogenes it was 0.05 µg/mL (≈ 0.138 µM).
